The term inhibition denotes the change of the read-out against control, counted positive when it falls.

SMILES strings stand for the structures.

In one test the test system is Trypanosoma cruzi. As to the kind of experiment: (§1) The compound was tested in vitro for antitrypanosomal activity against Trypanosoma cruzi epimastigotes at a dose of 25 uM. In kind it is functional. The method in brief: (§2)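 T. cruzi Tulahuen 2 epimastigotes were grown at 28 °C in axenic BHI-tryptose medium with 10% fetal calf serum. Inocula came from a 10-day stationary culture, starting at 1 × 10⁶ cells/mL. Compound was added from a DMSO stock before inoculation, with final DMSO ≤0.4%; controls had 0.4% DMSO and no drug. Growth was read as A600 daily. Percent inhibition = {1 − [(Ap − A0p)/(Ac − A0c)]} × 100, using day-5 versus day-0 absorbances. Values are the mean of three experiments.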
As for `CCCCNC(=O)c1ccc2nonc2c1`, the inhibition at 25 µM came to 0%.
For the compound `CCCCCCNC(=O)c1ccc2nonc2c1`, the inhibition at 25 µM was 10%.

In another test the test system is Trypanosoma cruzi. Put plainly: In vitro antitrypanosomal activity against Trypanosoma cruzi epimastigotes at dose 25 uM. The class given is functional. The method in brief:
as §2
In turn, `CN(C)CCCNC(=O)c1ccc2no[n+]([O-])c2c1` returned an inhibition at 25 µM of 15%.
The same measure, in the same setting: then `O=C(NCCCN1CCOCC1)c1ccc2no[n+]([O-])c2c1`, with 19%; and `CCN(CC)CCCNC(=O)N/N=C/c1ccc2no[n+]([O-])c2c1`, with 8%.
With `CCCCNC(=O)N/N=C/c1ccc2c(c1)[n+]([O-])c(C#N)c(N)[n+]2[O-]`, the inhibition at 25 µM was 17%.
`CCCCNC(=O)N/N=C/c1ccc2c(c1)[n+]([O-])cc[n+]2[O-]` displayed an inhibition at 25 µM of 23%.
Still for that read-out and setting: the result for `CCCCNC(=O)N/N=C/c1no[n+]([O-])c1C` reads 0%; that for `[O-][n+]1onc(-c2ccccc2)c1CNCCCN1CCOCC1`, 38%; that for `CCCCCCNC(=O)N/N=C/c1c(-c2ccccc2)no[n+]1[O-]`, 53%.
`Cc1c(CNCCCN2CCOCC2)no[n+]1[O-]` yielded an inhibition at 25 µM of 0%.
Same read-out and setting: the result for `O=C(NCCCN1CCCCC1)c1ccc2no[n+]([O-])c2c1` reads 45%; that for `CCCCCCNC(=O)N/N=C/c1ccc2no[n+]([O-])c2c1`, 55%; that for `CCCCNC(=O)N/N=C/c1ccc2no[n+]([O-])c2c1`, 45%.
The same measure, in the same setting: the result for `CCCCNC(=O)N/N=C/c1c(C)[n+]([O-])c2ccccc2[n+]1[O-]` reads 6%; that for `CCCCCCNC(=O)c1ccc2no[n+]([O-])c2c1`, 79%; that for `CCCCNC(=O)N/N=C/c1c(-c2ccccc2)no[n+]1[O-]`, 17%.
Still for that read-out and setting: then `CCN(CC)CCCNCc1c(-c2ccccc2)no[n+]1[O-]`, with 22%; and `CCCCNC(=O)c1ccc2no[n+]([O-])c2c1`, with 90%.
The compound `Cc1c(CNCCCN2CCCCC2)no[n+]1[O-]` yielded an inhibition at 25 µM of 0%.
In turn, `CCCCNCc1ccc2no[n+]([O-])c2c1` came in with an inhibition at 25 µM of 21%.
The same measure, in the same setting: then `CCCCNC(=O)N/N=C/c1ccc2nonc2c1`, with 0%; and `CCCCNC(=O)NNCc1ccc2no[n+]([O-])c2c1`, with 55%; and `CCN(CC)CCCNC(=O)c1ccc2no[n+]([O-])c2c1`, with 17%.
On to `CCCCNC(=O)N/N=C/c1ccc2c(c1)[n+]([O-])c(C)c(C)[n+]2[O-]`, for which the inhibition at 25 µM is 0%.
On the same count and under the same terms, then `CCCCCCNC(=O)N/N=C/c1no[n+]([O-])c1C`, with 3%.
Same read-out and setting: then `CN(C)CCCNC(=O)N/N=C/c1ccc2no[n+]([O-])c2c1`, with 11%.

Another test relates to Trypanosoma cruzi. Described as §1.
In the case of `CC1CS(=O)(=O)CCN1/N=C/c1ccc([N+](=O)[O-])o1` (stereo not drawn) [NIFURTIMOX], at 25 µM the inhibition was 100%.

The record behind these values is ChEMBL document CHEMBL1132226, “1,2,5-Oxadiazole N-oxide derivatives and related compounds as potential antitrypanosomal drugs: structure-activity relationships” (1999).
